≈ marks a conversion by molar mass, not a printed value.
Key:
Microsporum canis = assay: In vitro minimum inhibitory concentration (MIC) against isolates of Microsporum canis in Sabouraud's dextrose broth; format: functional
Procedure, shortened: (§1)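 Tube broth dilution in Sabouraud's dextrose broth, pH 6.5. Compounds were dissolved in Me₂SO and serially diluted in medium, then incubated at 30 °C. Growth control was read at 48 h for Candida albicans and C. parapsilosis, 72 h for Aspergillus fumigatus, and 7 days for Sporothrix schenckii and the dermatophytes. MIC is the lowest concentration with no macroscopic growth.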

Epidermophyton floccosum = assay: In vitro minimum inhibitory concentration (MIC) against isolates of Epidermophyton floccosum in Sabouraud's dextrose broth; format: functional; procedure, shortened: as §1
Trichophyton benhamiae = assay: In vitro minimum inhibitory concentration (MIC) against isolates of Trichophyton mentagrophytes in Sabouraud's dextrose broth; format: functional, Arthroderma benhamiae; procedure, shortened: as §1
Sporothrix schenckii = assay: In vitro minimum inhibitory concentration (MIC) against isolates of Sporothrix schenck ii in Sabouraud's dextrose broth; format: functional; procedure, shortened: as §1
Candida parapsilosis = assay: In vitro minimum inhibitory concentration (MIC) against isolates of Candida parapsilosis in Sabouraud's dextrose broth; format: functional; details: Lodderomyces parapsilosis; procedure, shortened: as §1
Cavia porcellus [1] = assay: Compound was evaluated in vivo for the activity (% mycological cure) by topical treatment of guinea pig dermatophytosis caused by Trichophyton mentagrophytes (0.125% of compound); format: functional
Procedure, shortened: (§2)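 Infection model: 8–10 guinea pigs per dose level, lumbar backs shorn, 10^6 cfu T. mentagrophytes in 0.1 mL Sabouraud 2% dextrose broth applied over a 3.5 cm diameter area. Starting 48 h post-inoculation, 0.4 mL compound solution in PEG 400/ethanol 75/25 (v/v) was spread on the lesion once daily for 7 days. Read-out on day 3 after the last treatment: hair cultures checked microscopically for growth at hair roots.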

Cavia porcellus [2] = assay: Compound was evaluated in vivo for the activity (% mycological cure) by topical treatment of guinea pig dermatophytosis caused by Trichophyton mentagrophytes (0.5% of compound); format: functional; procedure, shortened: as §2
Aspergillus fumigatus = assay: In vitro minimum inhibitory concentration (MIC) against isolates of Aspergillus fumigatus in Sabouraud's dextrose broth; format: functional; procedure, shortened: as §1
Cavia porcellus [3] = assay: Compound was evaluated in vivo for the activity (% mycological cure) by oral treatment of guinea pig dermatophytosis caused by Trichophyton mentagrophytes. Dose = 10 mg/kg/day; format: functional
Procedure, shortened: (§3)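 Guinea pigs, 8–10 per dose, with shorn lumbar backs were inoculated over a 3.5 cm circle with 0.1 mL Sabouraud 2% dextrose broth carrying 10^6 cfu T. mentagrophytes. Compound in miglyol 812 was given as 0.5 mL by stomach tube once daily for 9 days from the inoculation day. One day after the last dose, hairs from lesions were cultured and hair-root regions examined microscopically for fungal growth.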

Cavia porcellus [4] = assay: Compound was evaluated in vivo for the activity (% mycological cure) by oral treatment of guinea pig dermatophytosis caused by Trichophyton mentagrophytes. Dose =5 mg/kg/day; format: functional; procedure, shortened: as §3
Candida albicans = assay: In vitro minimum inhibitory concentration (MIC) against isolates of Candida albicans in Sabouraud's dextrose broth; format: functional; procedure, shortened: as §1
Cavia porcellus [5] = assay: Compound was evaluated in vivo for the activity (% mycological cure) by oral treatment of guinea pig dermatophytosis caused by Trichophyton mentagrophytes. Dose = 5 mg/kg/day; format: functional; procedure, shortened: as §3
Cavia porcellus [6] = assay: Compound was evaluated in vivo for the activity (% mycological cure) by oral treatment of guinea pig dermatophytosis caused by Trichophyton mentagrophytes. Dose = 37.5 mg/kg/day; format: functional; procedure, shortened: as §3
Cavia porcellus [7] = assay: Compound was evaluated in vivo for the activity (% mycological cure) by oral treatment of guinea pig dermatophytosis caused by Trichophyton mentagrophytes. Dose = 75 mg/kg/day; format: functional; procedure, shortened: as §3
Cavia porcellus [8] = assay: Compound was evaluated in vivo for the activity (% mycological cure) by oral treatment of guinea pig dermatophytosis caused by Trichophyton mentagrophytes. Dose = 150 mg/kg/day; format: functional; procedure, shortened: as §3

| Compound | MIC (Microsporum canis) [µg/mL] | MIC (Epidermophyton floccosum) [µg/mL] | MIC (Trichophyton benhamiae) [µg/mL] | MIC (Sporothrix schenckii) [µg/mL] | MIC (Candida parapsilosis) [µg/mL] | Activity (Cavia porcellus [1]) [%] | Activity (Cavia porcellus [2]) [%] | MIC (Aspergillus fumigatus) [µg/mL] | Activity (Cavia porcellus [3]) [%] | Activity (Cavia porcellus [4]) [%] | MIC (Candida albicans) [µg/mL] | Activity (Cavia porcellus [5]) [%] | Activity (Cavia porcellus [6]) [%] | Activity (Cavia porcellus [7]) [%] | Activity (Cavia porcellus [8]) [%] |
| --- | --- | --- | --- | --- | --- | --- | --- | --- | --- | --- | --- | --- | --- | --- | --- |
| CCCCC#C/C=C\CN(C)Cc1cccc2ccccc12 | 0.2 (≈ 0.686 µM) | 100 (≈ 343 µM) | 0.2 (≈ 0.686 µM) | 50 (≈ 172 µM) | 100 (≈ 343 µM) | – | – | – | – | – | – | – | – | – | – |
| CN(C/C=C/c1ccccc1)Cc1cccc2ccccc12 [NAFTIFINE] | 0.1 (≈ 0.348 µM) | 0.2 (≈ 0.696 µM) | 0.05 (≈ 0.174 µM) | 1.6 (≈ 5.57 µM) | 1.6 (≈ 5.57 µM) | 35 | 65 | – | – | – | – | – | – | – | – |
| CCC(C)C#C/C=C/CN(C)Cc1cccc2ccccc12 (configuration not stated) | 0.006 (≈ 0.0206 µM) | 0.006 (≈ 0.0206 µM) | 0.01 (≈ 0.0343 µM) | 0.8 (≈ 2.75 µM) | 0.4 (≈ 1.37 µM) | – | – | 100 (≈ 343 µM) | 75 | 23 | 100 (≈ 343 µM) | – | – | – | – |
| CCCCC#CC#CCN(C)Cc1cccc2ccccc12 | 0.8 (≈ 2.76 µM) | 3.1 (≈ 10.7 µM) | 0.2 (≈ 0.691 µM) | 100 (≈ 346 µM) | 100 (≈ 346 µM) | – | – | – | – | – | – | – | – | – | – |
| CN(C/C=C/C#CC(C)(C)C)Cc1cccc2ccccc12 [TERBINAFINE] | 0.006 (≈ 0.0206 µM) | 0.006 (≈ 0.0206 µM) | 0.006 (≈ 0.0206 µM) | 0.4 (≈ 1.37 µM) | 0.4 (≈ 1.37 µM) | – | – | 0.8 (≈ 2.75 µM) | 100 | – | 25 (≈ 85.8 µM) | 98 | – | – | – |
| CCCC/C=C/C#CCN(C)Cc1cccc2ccccc12 | 0.2 (≈ 0.686 µM) | 1.6 (≈ 5.49 µM) | 0.2 (≈ 0.686 µM) | > 100 | > 100 | – | – | – | – | – | – | – | – | – | – |
| CCCCC#C/C=C/CN(C)Cc1cccc2ccccc12 | 0.01 (≈ 0.0343 µM) | 0.01 (≈ 0.0343 µM) | 0.01 (≈ 0.0343 µM) | 1.6 (≈ 5.49 µM) | 0.4 (≈ 1.37 µM) | 83 | 100 | 100 (≈ 343 µM) | 15 | – | 100 (≈ 343 µM) | 0 | 83 | 100 | 100 |
| CCCC/C=C/C=C/CN(C)Cc1cccc2ccccc12 | 0.1 (≈ 0.341 µM) | 0.2 (≈ 0.682 µM) | 0.05 (≈ 0.17 µM) | 3.1 (≈ 10.6 µM) | 1.6 (≈ 5.45 µM) | 40 | 69 | – | – | – | – | – | – | – | 43 |
